Data taken from ChEMBL document CHEMBL1811763, “Design, syntheses, and kinetic evaluation of 3-(phenylamino)oxazolidine-2,4-diones as potent cytochrome bc₁ complex inhibitors” (Bioorg Med Chem, 2011).
The source made the active and inactive calls. The rule behind the calls is not given here.

Tests used:
[1] = Inhibition of pig heart succinate-cytochrome c reductase (Electron transport protein complex 2/3) assessed as increase of cytochrome c by spectrophotometer; set-up: species or system Sus scrofa
Sus scrofa [2] = species on record: Sus scrofa; experiment: Inhibition of pig heart Succinate-ubiquinone oxidoreductase assessed as decrease of 2,6-dichlorophenolindophenol by spectrophotometer
Method in brief: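 Complex II activity within porcine SCR, with succinate and DCIP as substrates. Final concentrations: 100 mM PBS pH 7.4, 0.3 mM EDTA, 20 mM succinate, 53 µM DCIP; adding enzyme starts the reaction. DCIP reduction was followed as absorbance decrease at 600 nm (ε 21 mM⁻¹ cm⁻¹).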

Sus scrofa [3] = species on record: Sus scrofa; experiment: Inhibition of pig heart Cytochrome b-c1 complex assessed as oxidation of DBH2 by spectrophotometer
Method in brief: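 Porcine SCR preparation at 0.1 nM, reaction with 100 µM oxidized cytochrome c and 100 µM DBH2 in 100 mM PBS (pH 7.4), 0.3 mM EDTA; run at 23 °C both without and with 750 µM lauryl maltoside. For kinetics, DBH2 was varied over 20–200 µM with 0–5000 nM inhibitor, and Ki was fitted on a competitive model. DBH2 concentration was set from A288–A320.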

[4] = Non-competitive inhibition of pig heart succinate-cytochrome c reductase (Electron transport protein complex 2/3) using cytochrome c as substrate by Line-weaverBurk plot analysis; set-up: species or system Sus scrofa
Method in brief: (§1)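 Overall succinate→cytochrome c activity of porcine SCR (0.1 nM) was measured at 23 °C in 100 mM PBS pH 7.4, 0.3 mM EDTA and 20 mM succinate. Cytochrome c was varied over 1.16–16.02, with inhibitor at graded levels. Km(cyt c), Vmax and Ki came from double-reciprocal plots, assuming non-competitive inhibition.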

Sus scrofa [5] = species on record: Sus scrofa; experiment: Inhibition of pig heart Succinate-ubiquinone oxidoreductase assessed as decrease of 2,6-dichlorophenolindophenol at 20 uM by spectrophotometer
Sus scrofa [6] = species on record: Sus scrofa; experiment: Ratio Ki for pig heart Cytochrome b-c1 complex to Ki for pig heart succinate-cytochrome c reductase (Electron transport protein complex 2/3)
Sus scrofa [7] = species on record: Sus scrofa; experiment: Activity of pig heart succinate-cytochrome c reductase (Electron transport protein complex 2/3) using cytochrome c as substrate by Line-weaverBurk plot analysis; format: tissue-based; method in brief: as §1
[8] = Competitive inhibition of pig heart Cytochrome b-c1 complex using DBH2 as substrate by Line-weaverBurk plot analysis; set-up: species or system Sus scrofa
Method in brief: (§2)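 Porcine SCR preparation (0.1 nM) as the bc1 source, at 23 °C in 100 mM PBS pH 7.4, 0.3 mM EDTA and 750 lauryl maltoside. Substrates were 100 oxidized cytochrome c and DBH₂ varied over 20–200. Cytochrome c reduction was followed with and without inhibitor. Km(DBH₂), Vmax and Ki came from double-reciprocal plots, assuming competitive inhibition.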

[9] = Competitive inhibition of pig heart Cytochrome b-c1 complex using DBH2 as substrate in absence of lauryl maltoside by Line-weaverBurk plot analysis; set-up: species or system Sus scrofa
[10] = Competitive inhibition of pig heart Cytochrome b-c1 complex using DBH2 as substrate in presence of lauryl maltoside by Line-weaverBurk plot analysis; set-up: species or system Sus scrofa; method in brief: as §2
Sus scrofa [11] = species on record: Sus scrofa; experiment: Activity of pig heart Cytochrome b-c1 complex using DBH2 as substrate by Line-weaverBurk plot analysis; method in brief: as §2
Sus scrofa [12] = species on record: Sus scrofa; experiment: Ratio Vmax for pig heart succinate-cytochrome c reductase (Electron transport protein complex 2/3) to Vmax for pig heart Cytochrome b-c1 complex

Structure (SMILES) | IC50 [1] | inhibition (Sus scrofa [2]) | inhibition (Sus scrofa [3]) | also measured
CC1(c2ccc(Br)nc2)OC(=O)N(Nc2ccccc2)C1=O (centres undefined) | > 1000 nM | inactive | Active | 
COc1ccc(NN2C(=O)OC(C)(c3ccc(Oc4ccccc4)cc3)C2=O)cc1 (centres undefined) | 57.9 nM | inactive | Active | 
CC1(c2ccc(Oc3ccccc3)cc2)OC(=O)N(Nc2ccc(C(F)(F)F)cc2)C1=O (centres undefined) | 63.3 nM | inactive | Active | 
CC1(c2ccc(Oc3ccccc3)cc2)OC(=O)N(Nc2ccc(C#N)cc2)C1=O (centres undefined) | 275 nM | inactive | Active | 
Cc1ccc(NN2C(=O)OC(C)(c3ccc(Oc4ccccc4)cc3)C2=O)cc1 (centres undefined) | 23.8 nM | inactive | Active | 
CC1(c2ccc(Oc3ccccc3)cc2)OC(=O)N(Nc2ccccc2)C1=O (centres undefined) | 3.62 nM |  |  | IC50 [4]: 4.78 nM; Ki [4]: 3.62 nM; inhibition (Sus scrofa [5]): inactive; Ratio Ki (Sus scrofa [6]): 15; Km (Sus scrofa [7]): 4.47 µM; Vmax (Sus scrofa [7]): 0.0081 µM/s; Ki [8]: 51.4 nM; IC50 [9]: 48.2 nM; IC50 [10]: 142 nM; Km (Sus scrofa [11]): 66.2 µM; Vmax (Sus scrofa [11]): 0.0598 µM/s
CC1(c2ccc(Oc3ccccc3)cc2)OC(=O)N(Nc2ccc(F)cc2Br)C1=O (centres undefined) | 60 nM | inactive | Active | 
Cc1cccc(C)c1NN1C(=O)OC(C)(c2ccc(Br)nc2)C1=O (centres undefined) | > 1000 nM | inactive | Active | 
CC1(c2ccc(Oc3ccccc3)cc2)OC(=O)N(Nc2cccc(C(=O)O)c2)C1=O (centres undefined) | 24 nM | inactive | Active | 
CC1(c2ccc(Oc3ccccc3)cc2)OC(=O)N(Nc2ccc(Cl)cc2)C1=O (centres undefined) | 18.8 nM | inactive | Active | 
CC1(c2ccc(Br)nc2)OC(=O)N(Nc2ccc(C(F)(F)F)cc2)C1=O (centres undefined) | > 1000 nM | inactive | Active | 
COc1ccc(NN2C(=O)OC(C)(c3ccc(Br)nc3)C2=O)cc1 (centres undefined) | > 1000 nM | inactive | Active | 
CC1(c2ccc(Br)nc2)OC(=O)N(Nc2ccc([N+](=O)[O-])cc2)C1=O (centres undefined) | > 1000 nM | inactive | Active | 
Cc1ccc(NN2C(=O)OC(C)(c3ccc(Br)nc3)C2=O)cc1 (centres undefined) | > 1000 nM | inactive | Active | 
CC1(c2ccc(Oc3ccccc3)cc2)OC(=O)N(Nc2ccc(C(=O)O)cc2)C1=O (centres undefined) | 5310 nM | inactive | Active | 
Cc1cccc(C)c1NN1C(=O)OC(C)(c2ccc(Oc3ccccc3)cc2)C1=O (centres undefined) | 1520 nM | inactive | Active | 
CC1(c2ccc(Br)nc2)OC(=O)N(Nc2ccc(Cl)cc2)C1=O (centres undefined) | > 1000 nM | inactive | Active | 
Cc1ccc(NN2C(=O)OC(C)(c3ccc(Oc4ccccc4)cc3)C2=O)c(C)c1 (centres undefined) | 15.9 nM | inactive | Active | 
CC1(c2ccc(Oc3ccccc3)cc2)OC(=O)N(Nc2ccc(Br)cc2)C1=O (centres undefined) | 9.44 nM | inactive | Active | IC50 [4]: 9.03 nM; Ki [4]: 9.44 nM; inhibition (Sus scrofa [5]): inactive; Ratio (Sus scrofa [12]): 0.14; Ratio Ki (Sus scrofa [6]): 35; Km (Sus scrofa [7]): 4.45 µM; Vmax (Sus scrofa [7]): 0.0081 µM/s; Ki [8]: 329 nM; IC50 [9]: 337 nM; IC50 [10]: 1050 nM; Km (Sus scrofa [11]): 78 µM; Vmax (Sus scrofa [11]): 0.0574 µM/s
CO/C=C(/C(=O)OC)c1ccccc1Oc1cc(Oc2ccccc2C#N)ncn1 [AZOXYSTROBIN] |  |  |  | IC50 [4]: 291 nM; Ki [4]: 295 nM; Km (Sus scrofa [7]): 4.37 µM; Vmax (Sus scrofa [7]): 0.0099 µM/s; Ki [8]: 204 nM; IC50 [9]: 435 nM; IC50 [10]: 527 nM; Km (Sus scrofa [11]): 72.1 µM; Vmax (Sus scrofa [11]): 0.0528 µM/s
Cc1ccc(NN2C(=O)OC(C)(c3ccc(Br)nc3)C2=O)c(C)c1 (centres undefined) | > 1000 nM | inactive | Active | 
CC1(c2ccc(Br)nc2)OC(=O)N(Nc2ccc(F)cc2Br)C1=O (centres undefined) | > 1000 nM | inactive | Active | 
CC1(c2ccc(Br)nc2)OC(=O)N(Nc2ccc(Br)cc2)C1=O (centres undefined) | > 1000 nM | inactive | Active | 
CC1(c2ccc(Br)nc2)OC(=O)N(Nc2ccc(C#N)cc2)C1=O (centres undefined) | > 1000 nM | inactive | Active | 
